pIC50: −log10 of the molar value. Some results are limits rather than exact numbers.

Data set [1] can be described thus: Volume of distribution at steady state in dog at 1 mg/kg, iv and 5 mg/kg, po. In kind it is ADME, organism-based, Canis lupus familiaris. The note with it: in vivo, read-out: Vdss. The gist of the method: (§1)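 Single-compound PK. Intravenous dose 1 mg/kg given as a 60% PEG solution. Oral dose 5 mg/kg given as an aqueous suspension in 1% methylcellulose. Plasma clearance, steady-state volume of distribution, half-life and oral bioavailability were determined from these doses.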

Data set [2] can be described thus: Plasma clearance in rat at 1 mg/kg, iv and 5 mg/kg, po. Type of data set: ADME, organism-based. Summed up:
as §1

Data set [3] in a line: Oral bioavailability in mouse at 5 mg/kg. In kind it is ADME, organism-based. The following applies: in vivo. The gist of the method: as §1
In data set [4] the target is Mitogen-activated protein kinase 8 (Homo sapiens, UniProt P45983). Description: Inhibition of JNK1 (unknown origin).
Sequence of Mitogen-activated protein kinase 8 (P45983 whole entry): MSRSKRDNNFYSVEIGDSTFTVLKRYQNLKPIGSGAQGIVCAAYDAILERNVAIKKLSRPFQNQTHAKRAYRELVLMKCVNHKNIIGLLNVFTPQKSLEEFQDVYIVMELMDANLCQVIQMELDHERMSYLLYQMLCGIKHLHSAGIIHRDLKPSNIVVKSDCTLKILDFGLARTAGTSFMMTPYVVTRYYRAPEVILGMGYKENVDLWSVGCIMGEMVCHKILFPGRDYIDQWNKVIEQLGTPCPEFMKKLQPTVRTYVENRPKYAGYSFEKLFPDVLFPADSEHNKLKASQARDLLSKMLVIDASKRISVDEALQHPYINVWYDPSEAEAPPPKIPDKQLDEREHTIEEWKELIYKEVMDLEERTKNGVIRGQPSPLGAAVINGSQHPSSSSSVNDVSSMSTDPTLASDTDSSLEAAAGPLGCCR
A short description of data set [5]: Plasma clearance in cynomolgus monkey at 1 mg/kg, iv and 5 mg/kg, po. In kind it is ADME, organism-based, Macaca fascicularis. Summed up:
as §1

For data set [6], the target named is T1, Ephrin type-A receptor 1 (Homo sapiens) (UniProt P21709).
T1 sequence (whole entry): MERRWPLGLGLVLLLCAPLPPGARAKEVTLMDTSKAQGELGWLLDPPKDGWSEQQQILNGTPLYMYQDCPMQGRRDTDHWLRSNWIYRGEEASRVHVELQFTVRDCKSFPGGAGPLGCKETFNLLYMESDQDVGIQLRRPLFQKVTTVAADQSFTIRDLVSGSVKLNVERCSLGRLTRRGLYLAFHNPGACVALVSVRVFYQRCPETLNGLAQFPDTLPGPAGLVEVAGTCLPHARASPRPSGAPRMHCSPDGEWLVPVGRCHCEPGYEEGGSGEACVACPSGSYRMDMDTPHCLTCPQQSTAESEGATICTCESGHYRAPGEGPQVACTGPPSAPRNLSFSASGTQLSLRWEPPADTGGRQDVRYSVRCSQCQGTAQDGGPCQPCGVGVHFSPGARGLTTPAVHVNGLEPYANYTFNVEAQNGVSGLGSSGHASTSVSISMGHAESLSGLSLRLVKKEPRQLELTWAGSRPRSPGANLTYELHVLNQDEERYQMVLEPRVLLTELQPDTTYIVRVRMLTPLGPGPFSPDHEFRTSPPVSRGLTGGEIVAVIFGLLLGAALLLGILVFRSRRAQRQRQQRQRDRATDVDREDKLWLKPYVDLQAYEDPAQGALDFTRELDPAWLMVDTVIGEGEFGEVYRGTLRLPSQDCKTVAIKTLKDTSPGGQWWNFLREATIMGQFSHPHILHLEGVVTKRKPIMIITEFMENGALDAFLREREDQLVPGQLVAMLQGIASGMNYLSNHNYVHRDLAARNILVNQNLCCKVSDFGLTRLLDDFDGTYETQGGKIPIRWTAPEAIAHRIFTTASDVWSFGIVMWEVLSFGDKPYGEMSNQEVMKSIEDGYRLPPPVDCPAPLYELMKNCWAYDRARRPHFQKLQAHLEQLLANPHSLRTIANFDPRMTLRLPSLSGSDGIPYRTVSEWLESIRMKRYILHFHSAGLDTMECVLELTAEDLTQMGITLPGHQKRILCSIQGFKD
Description: Inhibition of EphA1 (unknown origin) at 0.1 uM. The gist of the method:
(§2)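 Kinase selectivity panel of 298 kinases, test compound at 0.1 μM, percent inhibition reported.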

Data set [7] has as its target Serine/threonine-protein kinase 16 (Homo sapiens) (UniProt O75716). Description: Inhibition of STK16 (unknown origin) at 0.1 uM. Summed up: as §2
Data set [8] can be described thus: Oral bioavailability in cynomolgus monkey at 5 mg/kg. In kind it is ADME, organism-based, Macaca fascicularis. The note with it: in vivo. The gist of the method: as §1
Data set [9] can be described thus: Plasma clearance in mouse at 1 mg/kg, iv and 5 mg/kg, po. Type of data set: ADME, organism-based. Summed up:
as §1

Data set [10] can be described thus: Volume of distribution at steady state in mouse at 1 mg/kg, iv and 5 mg/kg, po. In kind it is ADME, organism-based. The following applies: in vivo, read-out: Vdss. The gist of the method:
as §1

Data set [11] is described as follows: Oral bioavailability in dog at 5 mg/kg. Type of data set: ADME, organism-based, Canis lupus familiaris. The following applies: in vivo. The gist of the method:
as §1

Data set [12] addresses Proto-oncogene tyrosine-protein kinase Src (Homo sapiens) (UniProt P12931). The data set is described as follows: Inhibition of Src_N1 (unknown origin) at 0.1 uM. Summed up: as §2
The test system of data set [13] is DRG neuron. The data set is described as follows: (§3) Neuroprotective activity in E14.5 rat embryo DRG neurons. In kind it is functional. The gist of the method:
(§4)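 DRG neurons freshly dissected from E14.5 rat embryos, plated at 1200−2000 cells/well on an astrocyte monolayer in DMEM/F12 with N3 supplement, 0.18% glucose and 25 ng/mL NGF. 200 μM uridine and 100 μM 5-fluorodeoxyuridine added next day. Cultured 4 days before axon degeneration assay. IC50 reported.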

Data set [14] can be described thus: as §3. In kind it is functional. The following applies: drg neuron. The gist of the method:
as §4

Data set [15] has as its target T2, Dual specificity mitogen-activated protein kinase kinase 7 (Homo sapiens, UniProt O14733).
T2 sequence (O14733 whole entry): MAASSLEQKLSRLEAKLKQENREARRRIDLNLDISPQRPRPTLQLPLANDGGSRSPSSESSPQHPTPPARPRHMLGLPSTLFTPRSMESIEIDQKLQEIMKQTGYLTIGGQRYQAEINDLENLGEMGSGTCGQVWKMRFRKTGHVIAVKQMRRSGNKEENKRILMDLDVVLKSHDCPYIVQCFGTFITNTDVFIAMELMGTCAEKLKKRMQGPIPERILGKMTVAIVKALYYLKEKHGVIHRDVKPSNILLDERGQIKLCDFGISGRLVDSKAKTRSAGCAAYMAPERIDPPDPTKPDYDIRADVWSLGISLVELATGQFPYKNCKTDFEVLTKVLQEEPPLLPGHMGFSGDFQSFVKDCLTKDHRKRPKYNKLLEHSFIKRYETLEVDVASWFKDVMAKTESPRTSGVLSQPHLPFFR
Description: Inhibition of MKK7 (unknown origin).

The target of data set [16] is Mitogen-activated protein kinase kinase kinase 9 (Homo sapiens, UniProt P80192). Description: Inhibition of MLK1 (unknown origin).
Sequence of Mitogen-activated protein kinase kinase kinase 9 (P80192 whole entry): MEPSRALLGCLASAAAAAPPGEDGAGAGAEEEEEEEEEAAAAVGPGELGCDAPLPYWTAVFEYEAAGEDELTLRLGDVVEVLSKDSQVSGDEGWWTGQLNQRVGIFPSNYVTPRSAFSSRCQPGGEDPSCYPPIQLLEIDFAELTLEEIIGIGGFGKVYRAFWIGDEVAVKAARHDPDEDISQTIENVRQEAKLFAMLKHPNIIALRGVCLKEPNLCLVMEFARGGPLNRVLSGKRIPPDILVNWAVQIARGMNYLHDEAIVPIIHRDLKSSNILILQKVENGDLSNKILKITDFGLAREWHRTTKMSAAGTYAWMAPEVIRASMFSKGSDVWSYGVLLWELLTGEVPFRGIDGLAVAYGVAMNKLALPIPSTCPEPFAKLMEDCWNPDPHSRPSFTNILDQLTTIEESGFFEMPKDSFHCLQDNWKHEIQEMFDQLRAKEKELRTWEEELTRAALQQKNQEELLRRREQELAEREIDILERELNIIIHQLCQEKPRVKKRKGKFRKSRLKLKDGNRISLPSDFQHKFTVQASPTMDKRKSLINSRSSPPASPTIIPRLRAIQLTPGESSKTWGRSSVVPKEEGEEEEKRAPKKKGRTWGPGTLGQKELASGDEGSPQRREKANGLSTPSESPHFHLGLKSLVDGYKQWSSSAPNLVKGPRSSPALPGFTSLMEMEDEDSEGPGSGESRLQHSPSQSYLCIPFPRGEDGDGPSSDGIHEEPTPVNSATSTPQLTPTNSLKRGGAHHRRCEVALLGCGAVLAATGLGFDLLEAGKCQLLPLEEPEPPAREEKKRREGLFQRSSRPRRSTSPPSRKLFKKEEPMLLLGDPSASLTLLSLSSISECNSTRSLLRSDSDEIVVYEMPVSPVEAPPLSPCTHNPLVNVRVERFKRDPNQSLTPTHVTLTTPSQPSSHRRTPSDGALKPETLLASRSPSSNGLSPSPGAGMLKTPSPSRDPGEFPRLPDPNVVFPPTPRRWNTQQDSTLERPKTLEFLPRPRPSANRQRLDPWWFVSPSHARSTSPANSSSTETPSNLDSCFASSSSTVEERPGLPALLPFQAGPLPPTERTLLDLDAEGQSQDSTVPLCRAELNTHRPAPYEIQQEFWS

Sequence of Proto-oncogene tyrosine-protein kinase Src (Homo sapiens) (P12931 2-536 limits assumed): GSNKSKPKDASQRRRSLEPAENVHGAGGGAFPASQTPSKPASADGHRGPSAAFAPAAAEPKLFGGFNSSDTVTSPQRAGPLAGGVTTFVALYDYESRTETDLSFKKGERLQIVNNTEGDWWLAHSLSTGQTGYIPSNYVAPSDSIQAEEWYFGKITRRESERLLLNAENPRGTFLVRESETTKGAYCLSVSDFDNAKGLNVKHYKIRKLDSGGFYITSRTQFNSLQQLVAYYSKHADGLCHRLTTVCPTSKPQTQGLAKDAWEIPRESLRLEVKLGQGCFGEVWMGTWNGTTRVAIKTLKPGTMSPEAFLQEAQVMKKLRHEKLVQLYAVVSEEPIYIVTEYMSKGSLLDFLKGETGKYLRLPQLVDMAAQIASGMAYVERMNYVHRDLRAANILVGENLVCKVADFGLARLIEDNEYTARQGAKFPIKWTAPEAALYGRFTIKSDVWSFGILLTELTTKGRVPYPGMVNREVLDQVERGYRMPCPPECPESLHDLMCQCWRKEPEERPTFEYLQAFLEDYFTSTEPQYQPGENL
Sequence of Serine/threonine-protein kinase 16 (Homo sapiens) (O75716 whole entry): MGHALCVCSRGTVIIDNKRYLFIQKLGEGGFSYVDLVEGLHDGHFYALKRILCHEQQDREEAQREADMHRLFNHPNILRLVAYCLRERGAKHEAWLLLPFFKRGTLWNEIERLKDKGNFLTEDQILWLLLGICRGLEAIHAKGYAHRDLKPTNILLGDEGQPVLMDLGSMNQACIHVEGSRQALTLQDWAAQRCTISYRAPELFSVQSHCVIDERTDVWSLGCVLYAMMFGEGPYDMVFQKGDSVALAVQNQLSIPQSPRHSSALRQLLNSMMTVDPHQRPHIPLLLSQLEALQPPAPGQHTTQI

The term bioavailability denotes dose-corrected exposure relative to a reference, in per cent. Broadly, the pIC50 is the negative decadic logarithm of the IC50, by convention in mol/L. In general, inhibition refers to the drop in the measured response relative to a control, in per cent. As to `N#Cc1ccnc(Nc2cc(C3CCN(C4COC4)CC3)cc(N3CCC(F)(F)C3)n2)c1`, the Vd was found to be 6.5 L/kg in [1] and 2.5 L/kg in [10]. In addition, the clearance in data set [2] was 30 mL/min/kg; in [5], 16 mL/min/kg; in [9] it was 56 mL/min/kg. Moreover, the bioavailability in data set [3] was determined as 45%; in [8] it was 19%; in data set [11], 32%. For the same compound, the pIC50 in [4] was 6.89; in data set [14], 6.97; in [15] it was < 5.30; in [16], 7.17. In addition, the inhibition in [6], in data set [7] and in data set [12] was > 80% each time. Besides, in data set [13], the Activity result was “Dose-dependent effect”.
